Screening results from PubChem.
EBNA-1 inh – blocks EBNA-1 binding to DNA. EBNA-1 DNA binding, fluorescence polarization. inhibition, % at 14.8 µM. 300,000 tested, 0.34% active. AID 1950; in the data active = inhibition above about 28%
Apaf-1 inh – inhibitors of human Apaf-1 apoptosome | AID 489030 | 330,000 tested, 0.71% active | O14727 | reconstituted apoptosome caspase-3 activity, DEVD-Rh110 fluorescence | inhibition, % at 20 µM; active = inhibition of at least 40% at 20 µM;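 also: plate controls were DMSO wells for no effect and DEVD-CHO caspase inhibitor wells for full effect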
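Material: reconstituted apoptosome with Apaf-1, cytochrome c, caspase-9, procaspase-3, dATP / Buffer or medium: pH 7.5 Hepes buffer with CHAPS, BSA, DTT / Also added: cytochrome c with DEVD-Rh110 / Schedule: compound with Apaf-1, dATP, procaspase-3 30 min, then 50 min reaction, room temperature / Technique: rhodamine 110 fluorescence at Ex 480/Em 540 nm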
GSTO1 counter – counter-screen for RBBP9 inhibitors: inhibitors of human GSTO1 | P78417 | recombinant GSTO1, activity-based probe fluorescence polarization | inhibition, % at 5.96 µM | 300,000 tested, 1.1% active | AID 1974;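 active = inhibition above the campaign mean inhibition plus 3 SD, cut at about 35% in these data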;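 also: 0% = GSTO1-1 with DMSO and 100% = wells lacking GSTO1-1 enzyme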
procasp3 activ – activators of human procaspase-3. recombinant procaspase-3 D3A, Ac-DEVD-pNA absorbance 405 nm. activation, % at 8.5 µM. 330,000 tested, 0.11% active;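 active = activation above the mean of all tested compounds plus 3 SD, cut at about 21% in these data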;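 also: 0% = DMSO alone and 100% = DMSO wells spiked with extra 5 µM PC-3 D3A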
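Compound: 8.5 µM single point, 0.8% DMSO / Material: Autoprocessing-dead procaspase-3 D3A mutant enzyme / Timing: 1 h preincubation plus 2 h reaction at 25 °C / Medium: Zinc-free HEPES/NaCl buffer with 0.01% Triton X-100 at pH 7.4 / Technique: 405 nm absorbance of p-nitroaniline, reads at 0 and 120 min / Repeats: one well per compound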
proCasp7 act – counter-screen for procaspase-3 activators: activators of human procaspase-7; recombinant procaspase-7, Ac-DEVD-pNA absorbance 405 nm; D23A/D198A/D206A triple mutant, cannot self-cleave; scale: DMSO 0, 5 µM enzyme 100; activation, % at 8.5 µM; 330,000 tested, 0.093% active;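 active = percent activation above the screen-wide mean plus 3 SD, cut at about 25% in these data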
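System: Procaspase-7 triple mutant (PC-7 D3A); measure: % activation from two-timepoint absorbance difference, scaled to controls; times: 1 h compound preincubation, 2 h substrate cleavage, 25 °C; also added: Ac-DEVD-pNA substrate, 400 µM as added; measured by: Epi-absorbance of released pNA at 405 nm, two timepoints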
ZTA DNA inh – blocks Epstein-Barr virus ZTA, an EBNA-1 counter-screen | ZTA-DNA binding, fluorescence polarization | P03206 | 320,000 tested, 0.15% active | inhibition, % at 11 µM; in the data active = inhibition above about 33%
Numbers without * were called inactive; x = no result shown; + = active, no number. In the library only some 1.8% were active in any assay of this set; here they are far more common.

SMILES | EBNA-1 inh | Apaf-1 inh | GSTO1 counter | procasp3 activ | proCasp7 act | ZTA DNA inh
Cc1cc(C)c(OCC(=O)NCC2COc3ccccc3O2)c(C)c1 (configuration not stated) | x | 25.7 | x | -0.5 | -2.7 | 2.1
CCOC(=O)c1c(NC(=O)c2ccc(C)cc2)sc2c1CC(C)(C)NC2(C)C | -7.0 | 54.3* | 5.7 | 1.1 | -1.2 | -5.0
COc1ccc(S(=O)(=O)N2CCc3ccccc32)cc1[N+](=O)[O-] | 8.9 | 4.7 | 5.0 | 1.4 | -0.4 | -2.4
COC/C=C/C1=CC2=CC(=O)C(C)(OC(=O)c3cnc4ccccc4n3)C(=O)C2=CN1CC(C)C (configuration not stated) | 0.0 | 41.1* | 32.0 | -5.5 | -13.0 | -13.5
COc1cccc(CNC(=O)CCS(=O)(=O)c2ccc3c(c2)CC(C)N3C(=O)C2CC2)c1 (configuration not stated) | -2.0 | -6.0 | 8.0 | 6.9 | 0.3 | -12.2
O=C(COc1ccc(Br)cc1Br)NC(=S)N1CCCc2ccccc21 | 8.5 | 3.5 | 5.9 | 7.8 | -10.9 | 42.0*
COc1ccccc1NS(=O)(=O)c1cccc(C(=O)N2CCN(C/C=C/c3ccccc3)CC2)c1 | 1.6 | 45.8* | -3.8 | 3.2 | 6.5 | -1.6
COc1ccc(Cn2c(SCc3ccccc3C)nc3cc(OC)c(OC)cc3c2=N)cc1 | 5.1 | 69.7* | -5.4 | 0.0 | -2.9 | 27.2
CCCCCOc1ccc(C(O)C(CN2CCOCC2)c2ccccc2)cc1 (configuration not stated) | x | 16.6 | x | x | x | x
C/C(=N\NC(=O)CSCc1ccccc1Cl)c1cc(O)ccc1O | -0.5 | -8.2 | 40.4* | -3.0 | -10.3 | 7.2
c1ccc(-c2sc3ccccc3c2-c2ccc(OCCN3CCCC3)cc2)cc1 | x | 78.0* | x | 0.6 | -0.2 | x
O=C(Cc1cnn(-c2ccccc2)c1)c1ccc(O)c(O)c1O | 0.3 | 19.2 | 50.5* | -12.5 | -22.8 | 6.7
CCOC(=O)c1c(NC(=O)Cc2ccccc2)sc2c1CC(C)(C)NC2(C)C | -7.1 | 27.0 | 2.0 | 8.1 | 0.9 | 7.5
COc1ccc(Cl)cc1NC(=O)CN1C(=O)NC2(CCCC2)C1=O | -3.6 | 7.1 | -4.7 | 9.6 | -4.9 | 15.0
CCCOC(=O)Cn1cnc2scc(-c3ccc(OC)cc3)c2c1=O | 2.2 | 19.8 | -0.2 | 0.9 | 3.9 | -12.5
Cc1ccc2c(c1)-n1c(nc3ccc(C)cc3c1=O)C(Cc1ccccc1)NC2=O (configuration not stated) | x | 13.6 | x | 6.0 | -11.7 | x
CCOC(=O)C1(CCOc2ccccc2)CCN(C(=O)CCSC)CC1 | -0.9 | x | -0.3 | 0.3 | 2.8 | 36.8*
COc1cc(/C=N/Nc2nc(N3CCCC3)nc(N3CCCC3)n2)ccc1O | -4.2 | -12.0 | 0.1 | 0.7 | 5.5 | -8.5
Cc1nnc(N/N=C/c2cccc(C(F)(F)F)c2)n1N | 8.7 | -1.4 | 17.3 | -6.0 | -14.6 | 11.6
O=C1[C@H]2[C@@H](c3ccc(F)cc3)N3C(=O)N(c4cccc(Br)c4)C(=O)[C@@]3(Cc3ccccc3)[C@H]2C(=O)N1C1CCCCC1 | 10.1 | 14.7 | -1.5 | -2.6 | -7.8 | 4.2
Cc1ccccc1-n1ccnc1SCC(=O)Nc1cccc(S(=O)(=O)NC2=NCCC2)c1 | x | -2.5 | x | 2.8 | -1.5 | x
CC(C)[C@H](NC(=O)c1ccccc1)C(=O)OCC(=O)c1ccc(S(=O)(=O)N2CCCCC2)cc1 | 5.9 | 4.5 | 37.1* | 0.3 | 10.6 | -13.6
COC/C=C/C1=CC2=CC(=O)C(C)(OC(=O)c3cnc4ccccc4n3)C(=O)C2=CN1c1ccc(CO)cc1 (configuration not stated) | 9.4 | -0.1 | 36.7* | 4.8 | -0.8 | 11.1
CCOc1cccc(=O)c2c(C)n(-c3ccc(C(=O)O)cc3)c(C)c12 | 6.5 | 8.2 | 24.2 | 4.6 | 1.4 | 40.9*
C/C(=N\NC(=O)C1CC1)c1ccc(OC(F)F)cc1 | 3.1 | 0.6 | 7.1 | 2.6 | 5.8 | -11.2
SMILES | EBNA-1 inh | Apaf-1 inh | GSTO1 counter | procasp3 activ | proCasp7 act | ZTA DNA inh
Cc1ccc(N=Cc2cc3c(cc2[N+](=O)[O-])OCO3)cc1[N+](=O)[O-] | -0.3 | 39.5 | 36.4* | 1.3 | -13.0 | -1.1
COc1cccc(NC(=O)C2CCC(CNS(=O)(=O)c3ccc4c(c3)CC(C)N4C(C)=O)CC2)c1 (configuration not stated) | -17.9 | 0.6 | 35.3* | 3.5 | 9.4 | -2.6
Fc1ccc(NC(=S)Nc2cccc3ccccc23)cc1F | 0.3 | 80.6* | 8.0 | -9.7 | -22.7 | -10.4
Cc1nnc(NC(=O)CSc2ccc([N+](=O)[O-])cn2)s1 | -5.7 | -1.4 | 37.3* | 2.4 | 8.8 | 1.8
O=C1CNC(=S)N1CCc1ccc(O)c(O)c1 | -7.5 | -2.4 | 60.5* | -25.2 | -31.8 | -6.8
BrC(=C\c1ccccc1)/C=N/Nc1nc2ccccc2[nH]1 | -1.6 | 10.1 | 36.8* | -5.3 | -9.2 | -7.7
O=C1CNC(=S)N1CCOc1ccccc1 | -3.5 | -2.1 | 7.0 | -1.8 | 0.9 | -4.4
CCCCCCCCCCCCCCCC[n+]1cccc2ccccc21 | -0.5 | 91.1* | 7.5 | -15.7 | -10.1 | 28.1
CN(C)C(=O)CN1CCN(C(=O)CCl)CC1 | -3.6 | -10.0 | 61.0* | 0.7 | 1.7 | -2.9
N#CCn1c(CCl)nc2ccccc2c1=O | -0.1 | -12.3 | 48.2* | -0.3 | 9.1 | 0.8
Cc1ccc(/C=N/NC(=O)c2ccncc2)cc1 | -6.5 | -499.0 | -1.3 | -2.0 | -7.7 | -3.7
Fc1ccc(NC(=S)Nc2cccc3ccccc23)cc1 | 0.4 | 84.7* | -2.2 | -4.5 | -4.8 | 7.3
COc1ccc(S(=O)(=O)N(C)c2ccc(C(=O)NCCC(C)C)cc2)cc1 | 7.1 | 2.4 | 7.3 | 12.2 | 15.0 | 16.9
COC(=O)[C@@]1(Cc2ccccc2)[C@H]2C(=O)N(C)C(=O)[C@H]2[C@H]2CN=C(SCc3ccc(C#N)cc3)N21 | x | 12.4 | x | -6.0 | 4.3 | x
O=C(COC(=O)COc1ccc(Cl)cc1Cl)Nc1cccnc1Cl | -5.5 | 7.2 | 35.4* | 10.8 | -4.8 | -22.5
O=C(CCl)Nc1cn(-c2ccccc2)nc1-c1ccccc1 | 8.6 | 14.5 | 51.0* | 1.6 | 0.5 | 13.3
CCN(CC)CCCN(C(=O)c1ccc(F)cc1)c1nc(-c2ccc(OC)cc2)cs1 | -18.3 | 14.4 | 3.4 | 1.0 | 2.2 | -7.3
Oc1ccc(/C=N/Nc2nc(N3CCCC3)nc(N3CCCC3)n2)cc1O | 7.3 | 6.1 | 56.1* | -2.3 | -5.8 | 11.7
COC(=O)c1ccccc1N/C=C1\CCc2c(c(C)nn2-c2ccccn2)C1=O | 7.6 | 69.3* | 23.1 | -1.2 | -21.4 | -9.6
